In the library only some 3.5% were active in any assay of this set; here they are far more common.
RGS4 pot: RGS4 potentiators or activators, primary screen, cell-based, HEK293 M3R inducible RGS4, calcium flux | 0.92% of 310,000 active | B-score at 10 µM | carbachol calcium flux Fluo4; stronger effect = lower value;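 active = B-score of the integrated calcium signal more than 4 SD below the library mean, with starting fluorescence not abnormally high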;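 also: negative B-score means reduced calcium response which marks RGS4 activation or potentiation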
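Assay system: Inducible-RGS4 HEK293 cells carrying M3 receptor | Schedule: Compound preincubation 20 min at room temperature before agonist | Signal: Kinetic calcium fluorescence imaging with Fluo4-AM dye, 2 µM | Read-out basis: B score from integrated fluorescence ratio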
MrgX1 antagonist: antagonists of human MrgX1 receptor, primary screen, HEK293 cells, Fluo-4 calcium flux. BAM8-22 antagonism; stronger effect = lower value. B-score at 10 µM. 1.3% of 310,000 active;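 active = calcium-response B-score plate-corrected more than 3 library SD below zero, starting fluorescence within 5 deviations, no agonist response on first addition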;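 also: peak minus trough fluorescence over baseline after final BAM8-22 challenge near maximal dose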
Target sequence (Q96LB2 whole entry, looked up): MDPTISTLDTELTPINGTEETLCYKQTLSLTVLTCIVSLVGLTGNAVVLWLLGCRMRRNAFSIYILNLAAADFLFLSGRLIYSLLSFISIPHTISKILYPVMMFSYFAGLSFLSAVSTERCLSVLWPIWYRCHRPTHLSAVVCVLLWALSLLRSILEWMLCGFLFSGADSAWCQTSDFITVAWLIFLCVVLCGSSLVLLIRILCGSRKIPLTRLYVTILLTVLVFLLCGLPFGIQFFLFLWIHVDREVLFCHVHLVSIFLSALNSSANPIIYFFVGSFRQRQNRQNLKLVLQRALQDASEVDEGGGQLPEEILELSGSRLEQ
MrgX1 PAM: positive allosteric modulators of MrgX1, primary screen, HEK293 cells, Fluo-4 calcium flux; FDSS; stronger effect = higher value; B-score at 10 µM; 0.63% of 310,000 active; AID 588675, 2011;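 active = plate-corrected calcium response at least 3 library SD above typical, normal starting fluorescence, not activating the receptor alone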;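 also: compound read alongside a low EC10 to EC30 dose of BAM8-22 agonist; peak minus trough fluorescence over baseline measured at the second addition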
RGS4 inh: RGS4 inhibitors, primary screen, cell-based, HEK293 M3R inducible RGS4, calcium flux; Regulator of G-protein signaling 4 (Homo sapiens), P49798; Fluo-4 calcium flux; stronger effect = higher value; triggered by carbachol at its EC20; B-score at 10 µM; 0.45% of 310,000 active;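 active = B-score, a plate-corrected calcium signal, over three deviations above library mean, with baseline fluorescence within five deviations of library mean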;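 also: RGS4 expression induced by doxycycline in cells with stable M3 receptor; B-score is computed from the integrated fluorescence ratio over baseline after carbachol; higher B-score means a larger calcium signal and so more RGS4 inhibition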
Target sequence (P49798 whole entry, looked up): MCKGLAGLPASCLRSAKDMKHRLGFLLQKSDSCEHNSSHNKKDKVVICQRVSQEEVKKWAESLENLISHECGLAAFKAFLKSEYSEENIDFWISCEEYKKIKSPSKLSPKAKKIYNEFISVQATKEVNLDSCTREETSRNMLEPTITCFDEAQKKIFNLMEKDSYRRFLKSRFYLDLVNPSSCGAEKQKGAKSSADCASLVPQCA
MrgX1 agonist: agonists of human MrgX1 receptor, primary screen, HEK293 cells, Fluo-4 calcium flux; Mas-related G-protein coupled receptor member X1 (Homo sapiens), Q96LB2; Fluo-4 calcium fluorescence, agonist mode; stronger effect = higher value; B-score at 10 µM; 0.44% of 310,000 active;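 active = calcium response B-score plate-corrected fluorescence ratio at least 3 library SD, with starting fluorescence B-score inside 5 SD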
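times = overnight plating, then 30 min 37 °C plus 30 min room-temperature dye loading | assay system = stable human MrgX1 HEK293 cell line | input = fifteen thousand cells per well | signal = kinetic calcium dye fluorescence, Fluo-4 NW | dosing = compound delivered in addition one of three | read-out = B-scored fluorescence response ratio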
MrgX1 PAM conf: MrgX1 positive allosteric modulators, duplicate retest, confirmation, HEK293 cells, Fluo-4 calcium flux | shares compounds with MrgX1 PAM | Fluo-4 calcium fluorescence, FDSS | activation (ratio percentage), % at 10 µM | 13% of 1,200 active;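 active = ratio at least 3 SD above the weak peptide control, stable starting fluorescence, no direct agonism earlier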;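 also: compound followed by low BAM8-22 agonist challenge near EC20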
HEK293 Ca flux: nonspecific calcium signal in parental HEK293, confirmation, counter-screen for MrgX1 antagonist project, parental HEK293 cells, Fluo-4 calcium flux; shares compounds with MrgX1 antagonist; Fluo-4 calcium fluorescence, FDSS; fluorescence ratio F(max-min)/F0 at 10 µM; 2% of 4,000 active; AID 624111, 2012;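 active = duplicate-averaged calcium fluorescence ratio at least three times the standard deviation of buffer wells, a nonspecific response in parental cells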
HEK293 Ca counter: calcium response in parental HEK293 cells, primary screen, counter-screen for MrgX1 allosteric activator project, cell-based, Fluo-4 calcium flux, duplicate; shares compounds with MrgX1 antagonist; Fluo-4 fluorescence ratio; stronger effect = higher value; fluorescence ratio F(max-min)/F0 at 10 µM; 0.4% of 4,000 active; AID 624114, 2012;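 active = calcium fluorescence ratio, averaged over duplicates, at least 3 SD of the buffer-well ratio, meaning a nonspecific response in receptor-free cells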;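 also: untransfected parental HEK293 lacking MrgX1 used as counterscreen for MrgX1 allosteric activators; fluorescence change taken during the second addition on a kinetic imager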
HEK293 Ca cntr2: calcium response in parental HEK293 cells, primary screen, counter-screen for MrgX1 agonist project, cell-based, Fluo-4 calcium flux, duplicate, agonist mode; 8.7% of 4,000 active; Fluo-4 calcium fluorescence (FDSS); stronger effect = higher value; shares compounds with MrgX1 antagonist; AID 624115, 2012; fluorescence ratio F(max-min)/F0 at 10 µM;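 active = calcium fluorescence ratio at least three times the spread of buffer wells, meaning a non-specific response in parental cells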
The depositor's hits bear a star; i = inactive; . = not tested or not shown.

SMILES	RGS4 pot	MrgX1 antagonist	MrgX1 PAM	RGS4 inh	MrgX1 agonist	MrgX1 PAM conf	HEK293 Ca flux	HEK293 Ca counter	HEK293 Ca cntr2
CCCc1cc(=O)[nH]c(SCC(=O)N2CCN(S(=O)(=O)c3ccc(C)cc3)C2)n1	i	i	i	i	i	.	.	.	.
Cc1ccccc1NC(=O)c1c2c(nc3ccccc13)CCC2	i	i	i	i	i	.	.	.	.
Cc1ccc(CC(=O)Nc2ccccc2-c2ccccc2)cc1C	i	i	21*	i	i	i	i	i	i
CCOc1cc(S(=O)(=O)NCc2ccncc2)ccc1Cl	i	i	i	i	i	.	.	.	.
Cc1ccc(-c2cc(C(=O)N3CCN(c4ncccn4)CC3)c3ccccc3n2)cc1	i	i	i	i	i	.	.	.	.
C=CCn1c(SCc2ccccc2F)nc2cc(C(=O)O)ccc2c1=O	i	i	i	i	i	.	.	.	.
CC12CCC(C(=O)Nc3ccc(SC(F)F)cc3)(CC1=O)C2(C)C (stereo not drawn)	i	i	6.7*	i	i	i	i	i	i
Cc1ccn2c(NC3CCCC3)c(-c3ccncc3)nc2c1	i	i	7.3*	i	i	14%*	i	i	i
CCOC(=O)NC(Nc1ccc(S(N)(=O)=O)cc1)(C(=O)OCC)C(F)(F)F (stereo not drawn)	i	i	i	i	i	.	.	.	.
CCOc1cccc(NC(=O)CSc2nncn2N)c1	i	i	7.4*	i	i	i	i	i	i
Cc1ccc(Cn2cnc3ccccc32)cc1C	i	i	i	i	i	.	.	.	.
C=CCc1c(C)nc(SC)nc1Nc1ccc(C(C)=O)cc1	i	i	7*	i	i	i	i	i	i
NCc1ccccc1	.	i	13*	.	i	i	i	i	i
CCOC(=O)c1nn(-c2ccc(Cl)cc2)c(=O)c(C#N)c1C	i	i	i	i	i	.	.	.	.
NS(=O)(=O)c1ccc(CNC(=O)/C=C/c2cccc([N+](=O)[O-])c2)cc1	i	i	i	i	i	.	.	.	.
COc1ccc(CC(=O)Nc2cc(=O)n(C)c(=O)n2C)cc1OC	i	i	6.6*	i	i	i	i	i	i
CC(=O)c1nnn(-c2nc(N)nc(N(c3ccccc3)c3ccccc3)n2)c1C	i	i	13*	i	i	16%*	i	i	i
O=C(COC(=O)c1cnccn1)N=c1sccn1Cc1ccccc1Cl	i	i	i	i	i	.	.	.	.
CC(C)C(C(=O)O)N1C(=O)/C(=C/c2cccn2C)SC1=S (stereo not drawn)	.	i	i	.	i	.	.	.	.
Cc1ccc(S(=O)(=O)c2c(C)nn(C(C)(C)C)c2OC(=O)C(C)C)cc1	i	i	12*	i	i	i	i	i	i
COc1cc(C2C(C#N)=C(N)N(c3cccnc3)C3=C2C(=O)CC(C)(C)C3)ccc1O (stereo not drawn)	i	i	i	i	i	.	.	.	.
COc1ccc(CNc2ccccc2)cc1Br	i	i	9.4*	i	i	i	i	i	i
CCc1cccc(NS(=O)(=O)c2ccc3c(c2)NC(=O)C(C)S3)c1 (stereo not drawn)	i	i	16*	i	i	i	i	i	i
Oc1cccc(/C=N/N(Cc2ccccc2)c2ccccc2)c1	i	i	i	i	i	.	.	.	.
COC(=O)c1cnn(-c2ccc(Cl)cc2)c1/C=N/NC(N)=S	i	i	i	i	i	.	.	.	.
SMILES	RGS4 pot	MrgX1 antagonist	MrgX1 PAM	RGS4 inh	MrgX1 agonist	MrgX1 PAM conf	HEK293 Ca flux	HEK293 Ca counter	HEK293 Ca cntr2
Cc1cc(-c2ccco2)n2c(nc3ccccc32)c1C#N	i	i	i	i	i	.	.	.	.
Cc1ccn2c(NC3CCCC3)c(-c3ccccn3)nc2c1	i	i	12*	i	i	i	i	i	i
O=C(Nc1ccc(C(=O)O)cc1)/C(=C\c1ccco1)NC(=O)c1ccco1	i	i	i	i	i	.	.	.	.
CCOc1cc(/C=C2/C(=N)N3C(=NC2=O)SN=C3S(=O)(=O)CC)ccc1OC(=O)c1ccco1	i	i	35*	i	i	24%*	i	i	i
Cc1sc(NC(=O)c2cccnc2)nc1-c1ccccc1	i	i	11*	i	i	i	i	i	i
Cc1ccc(N2CC(C(=O)Nc3ccc(C)c(S(=O)(=O)N(C)C)c3)CC2=O)cc1 (stereo not drawn)	i	i	10*	i	i	i	i	i	i
COc1ccc(C(C)C)cc1S(=O)(=O)N1CCN(c2ccccc2)CC1	i	i	15*	i	i	i	i	i	i
C=CCNC(=O)CSCc1ccc(Br)cc1	i	i	i	i	i	.	.	.	.
Cc1ccc2cc(CNC(C)C)c(=O)[nH]c2c1	i	i	i	i	i	.	.	.	.
CCc1nnc(NC(=O)CSc2nnc(-c3cc4ccccc4cc3O)n2CC)s1	i	i	i	i	i	.	.	.	.

Screens (PubChem)
